# Only some compounds are listed: those with a hit (about 2.8% of all), similar ones and a draw of the others.
# EP2 modulator: modulates human prostaglandin E2 receptor EP2 signaling | EP2-expressing cells, cAMP HTRF FRET, PGE2 co-stimulation | AID 940 | P43116 | 260,000 compounds, 0.83% hits | induction, % at 25 µM;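 active means compounds whose cAMP rise, as percent of the full-agonist control response, exceeds 60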;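 further: rat C6 glioma line stably carrying human EP2 under a CMV promoter; the protocol text gives 20 µM as final concentration; 100% = response of wells given 1 µM PGE2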
# Target sequence (P43116 whole entry, looked up): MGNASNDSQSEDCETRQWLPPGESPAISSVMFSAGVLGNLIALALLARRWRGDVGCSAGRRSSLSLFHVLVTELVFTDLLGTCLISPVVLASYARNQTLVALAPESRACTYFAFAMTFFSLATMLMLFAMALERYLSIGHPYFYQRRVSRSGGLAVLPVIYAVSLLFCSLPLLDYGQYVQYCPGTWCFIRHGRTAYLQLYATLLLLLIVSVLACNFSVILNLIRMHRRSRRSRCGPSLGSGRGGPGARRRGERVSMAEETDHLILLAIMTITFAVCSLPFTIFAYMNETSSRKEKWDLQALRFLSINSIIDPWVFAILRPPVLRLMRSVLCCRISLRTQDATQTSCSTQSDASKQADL
# NPY-Y2 antag: NPY-Y2 (human) receptor antagonism; P49146; NPY-Y2 expressing cells, antagonist mode; inhibition, % at 2.7 µM; 140,000 compounds, 0.99% hits; AID 793; in the data active means inhibition above about 17%;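 further: 0% = vehicle with agonist challenge and 100% = reference antagonist with challenge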
# Target sequence (P49146 whole entry, looked up): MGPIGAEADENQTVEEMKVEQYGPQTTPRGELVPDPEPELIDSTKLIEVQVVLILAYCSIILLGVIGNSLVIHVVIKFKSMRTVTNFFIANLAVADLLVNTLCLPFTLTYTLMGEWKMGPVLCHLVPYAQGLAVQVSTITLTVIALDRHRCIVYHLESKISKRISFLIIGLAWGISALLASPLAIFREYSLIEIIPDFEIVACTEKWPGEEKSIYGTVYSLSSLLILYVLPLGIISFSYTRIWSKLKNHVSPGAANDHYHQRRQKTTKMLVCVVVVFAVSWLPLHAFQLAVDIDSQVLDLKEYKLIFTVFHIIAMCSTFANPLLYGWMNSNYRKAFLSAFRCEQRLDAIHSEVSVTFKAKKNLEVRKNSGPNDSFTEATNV
# NPY2 pot ag: human NPY-Y2 potentiation or agonism, primary screen | P49146 | cells expressing NPY-Y2, potentiator/agonist read-out | activation, % at 3.6 µM | 220,000 compounds, 0.45% hits; in the data active means activation above about 27%;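 further: cells stimulated with NPY near EC25 plus isoproterenol at EC100; 0% = vehicle plus submaximal agonist and 100% = vehicle plus saturating agonist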
# NPY-Y1 PAM-ag: human NPY-Y1 potentiation or agonism, primary screen; P25929; NPY-Y1 expressing cells, potentiator/agonist activation; activation, % at 3.6 µM; 220,000 compounds, 0.37% hits; AID 1304; in the data active means activation above about 33%, passing the limit was not always enough;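 further: cells stimulated with NPY at EC10 then isoproterenol at EC100; 0% = low agonist plus stimulus and 100% = saturating agonist plus stimulus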
# NPY Y1 blocker: blocks the human neuropeptide Y Y1 receptor | P25929 | HEK293-CNG Y1 cells, membrane potential fluorescence; NPY at EC95, then isoproterenol | inhibition, % at 3.6 µM | 200,000 compounds, 1% hits;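 active means inhibition above the campaign mean inhibition of all tested compounds plus 3 SD, cut at about 20% in these data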;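 further: 0% = DMSO wells given NPY plus isoproterenol and 100% = isoproterenol alone without NPY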
#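 Material: HEK293 Y1/CNG channel cell line | Also added: NPY (25 nM), isoproterenol (1 µM), Ro 20-1724 (25 µM) | Compound: One concentration, 3.6 µM, in 0.4% DMSO | Schedule: 3 h dye uptake, 1 h room-temperature compound, 45 min post-isoproterenol | Signal: Membrane-potential fluorescent dye readout | Read-out: % inhibition of NPY effect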
# EP2 antag: inhibitors of human EP2 prostaglandin E2 receptor; C6 glioma cells expressing human EP2, cAMP TR-FRET; cells stimulated with saturating PGE2; AID 1422; 260,000 compounds, 0.52% hits; inhibition, % at 25 µM; P43116;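 active means percent inhibition above 40 after rounding to a whole number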;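 further: rat C6 glioma host cells with rolipram phosphodiesterase inhibitor present; the protocol text gives 20 µM as final concentration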
# EP2 confirm: human EP2 receptor cAMP induction, negative in counter-screens | 1,300 compounds, 47% hits | shares compounds with EP2 modulator | AID 1080 | C6 glioma EP2 cells, cAMP HTRF induction; plus low (about EC15) PGE2 agonist | calls only at 20 µM (by protocol);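 active means cAMP induction above 50% in the main assay while under 30% in all four parallel counter assays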;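 further: rat C6 glioma cells stably expressing human EP2 receptor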
# * = called active by the depositor; i = inactive; . = no result shown; + = active, no number.
SMILES,EP2 modulator,NPY-Y2 antag,NPY2 pot ag,NPY-Y1 PAM-ag,NPY Y1 blocker,EP2 antag,EP2 confirm
COC(=O)CSc1nc(Cc2ccccc2)nc2ccccc12,66.8*,.,-12.0,-6.0,9.2,13.2,+
N#C/C(=C\c1cn(Cc2ccccc2)c2ccccc12)C(=O)NCc1ccco1,-0.2,4.1,-0.8,-26.6,2.7,8.5,.
CN(/C=C/c1sc2ccc3ccccc3c2[n+]1C)c1ccccc1,-55.1,.,.,.,.,19.4,.
CCOC(=O)c1c(-c2ccc(-c3ccccc3)cc2)csc1NC(=O)CCN1CCOCC1,73.2*,5.5,-22.1,-77.8,3.6,11.6,+
O=C(O)c1nn(CC(=O)N(C2CCCCC2)C2CCCCC2)c(=O)c2ccccc12,83.4*,.,6.9,-1.1,1.1,4.3,+
CCOC(=O)c1cnn(-c2nc(-c3ccc(F)cc3)cs2)c1C(F)(F)F,65.3*,5.6,-0.9,-10.8,9.1,8.1,i
COc1cc(OC)cc(-c2nc(N)n[nH]2)c1,68.3*,0.2,5.0,21.2,-2.9,17.4,i
CN(Cc1cccs1)c1nc(-c2cccnc2)nc2ccccc12,74.0*,.,-12.1,-10.1,3.5,4.0,+
COc1ccc(NS(=O)(=O)c2ccc(NC(=S)NC(=O)Cc3cccs3)cc2)nn1,-49.5,.,.,.,.,10.6,.
COc1ccc(Cc2c3cc(OC)c(OC)cc3cc[n+]2CC(=O)c2ccccc2)cc1OC,30.4,.,.,.,.,4.6,.
COc1ccc(OCc2nnc3n2N=C(c2ccc(OC)cc2)CS3)cc1,-2.7,6.3,-3.1,-6.3,7.3,10.8,.
Cc1nn(CC(=O)NC2CCC2)c(=O)c2cc3occc3n12,-1.6,.,.,.,.,7.7,.
Cc1cc(=O)c2cc(Br)ccc2[nH]1,6.7,1.4,6.8,-0.3,0.8,4.4,.
CN(C)c1nc(-c2ccccc2)c2cnn(Cc3ccccc3)c2n1,73.3*,1.5,-13.8,-24.8,15.1,13.1,+
CCN1CCN(Cc2nc3c([nH]2)c(=O)n(C)c(=O)n3C)CC1,2.6,.,.,.,.,8.6,.
CCc1c(C)nc2ncnn2c1N1CCN(C(=O)c2ccccc2)CC1,23.5,.,.,.,.,12.3,.
CC(C)NC(=O)C1CCN(S(C)(=O)=O)CC1,8.7,.,.,.,.,9.1,.
COc1ccccc1C1(O)CCCN(CC(O)c2ccc3c(c2)CC(C)O3)C1 (stereo not drawn),-81.3,.,.,.,.,9.4,.
O=C(O)c1oc(C(=O)O)c(C(=O)O)c1C(=O)O,56.9,.,.,.,.,10.6,i
CCOc1cc(-c2noc(-c3ccncc3)n2)cc(Br)c1OC,50.5,4.9,0.3,18.3,1.7,5.5,+
CCC(C)(C)NC(=O)C(c1ccco1)N(C(=O)c1csnn1)c1cccc(C)c1 (stereo not drawn),20.7,.,.,.,.,11.3,.
COc1cccc2[nH]c3c(N4CC(C)CC(C)C4)ncnc3c12 (stereo not drawn),90.0*,2.4,-34.6,-84.2,11.0,.,+
O=c1[nH]c(=O)c2cc(S(=O)(=O)Nc3ccccc3Cc3ccccc3)ccc2[nH]1,-22.2,.,.,.,.,8.2,.
CCOc1ccccc1NC(=O)CSc1nc(-c2ccc(OC)c(OC)c2)cc(C(F)(F)F)n1,43.9,.,.,.,.,4.2,.
Cn1c(=O)c2c(nc(SCCCC#N)n2Cc2c(F)cccc2Cl)n(C)c1=O,17.9,1.8,1.4,8.7,-2.9,6.9,.
SMILES,EP2 modulator,NPY-Y2 antag,NPY2 pot ag,NPY-Y1 PAM-ag,NPY Y1 blocker,EP2 antag,EP2 confirm
O=C1CCC(C(=O)OCC(=O)N2N=C3/C(=C/c4ccccc4)CCCC3C2c2ccccc2)N1 (stereo not drawn),77.8*,7.1,1.1,5.5,-4.2,5.8,+
CC(=O)Nc1nc2ccccc2n1CCN(C)C,30.0,0.1,-12.8,-10.3,4.6,10.2,.
COC(=O)/C(=C\c1ccc2c(c1)c1ccccc1n2C)NC(=O)c1ccccc1,-11.1,1.8,-5.4,12.9,3.0,8.4,.
CCCCc1nc(N2CCOCC2)c(C#N)c2c1CCCC2,79.2*,3.4,0.0,-4.0,6.9,10.8,i
COc1ccc(S(=O)(=O)N2CCN(CCO)CC2)cc1-c1nnc2c3ccccc3c(C)nn12,25.5,9.9,-2.1,-3.4,0.2,8.0,.
Cc1sc(NC(=O)c2ccccc2F)c(CN2CCCCC2C)c1C (stereo not drawn),78.6*,0.2,-9.4,0.3,5.6,10.2,+
CC(C)=CCC/C(C)=C/CC/C(C)=C/CSc1ccccc1C(=O)O,73.4*,.,.,.,.,9.1,i
COc1ccc2[nH]c(=O)c(CN(Cc3cccnc3)Cc3nnnn3Cc3ccco3)cc2c1,-37.0,.,.,.,.,5.1,.
Cc1cccc(/C=N/Nc2cc(N3CCOCC3)nc(N3CCOCC3)n2)c1,79.5*,0.8,14.4,-6.7,-1.1,4.5,+
O=c1c2ccccc2c2ccccc2c(=O)n1Cc1ccco1,83.5*,4.5,9.0,2.2,-1.1,3.6,i
CCOC(=O)c1c(Nc2ccccc2)sc(/C=C2\C=Nc3ccccc32)c1O,-7.9,-3.0,2.1,14.4,-1.3,8.3,.
CC(C)CNC(=O)C(=O)NNC(=O)c1ccco1,56.5,.,-8.3,15.3,2.7,8.5,i
COc1ccc(N(Cc2ccccc2)S(=O)(=O)c2ccc(C)cc2)cc1,69.1*,.,-12.6,11.5,9.0,3.7,+
Cc1cc2ccc(C)c(C)c2nc1SCC#N,66.1*,5.1,-19.5,-8.2,9.2,9.3,+
CC1CCCCN1C(=O)CSc1nc(Cc2ccccc2)nc2ccccc12 (stereo not drawn),53.8,.,.,.,.,15.3,.
CC(NC(c1ccccc1)c1ccccc1)C(=O)N1CCCc2ccccc21 (stereo not drawn),66.0*,7.8,5.3,17.5,13.7,8.4,i
COC(=O)[C@H]1[C@H]2C[C@H]3c4[nH]c5cc(OC)ccc5c4CCN3C[C@H]2C[C@@H](OC(=O)c2cc(OC)c(OC)c(OC)c2)[C@@H]1OC,-21.9,.,.,.,.,9.7,.
CCOC(=O)C(Cc1ccccc1)(NC(C)=O)C(=O)OCC,84.8*,0.1,6.2,24.9,1.4,7.6,i
O=C(Nc1cccc(F)c1)NC1CC2CCCC(C1)N2C1CC1 (stereo not drawn),-30.3,-2.7,13.7,17.6,3.8,2.9,.
Cc1oncc1-c1csc(-c2ccccc2Cl)n1,68.8*,.,-2.7,-11.7,12.3,6.8,+
Clc1ccc(-c2nc3ccccn3c2CN2CCCCC2)cc1,65.7*,.,-9.4,-9.5,7.5,-0.5,i
Cc1ccc(-n2c(=S)[nH]c3c(oc4ccccc43)c2=O)cc1C,74.0*,2.0,1.1,15.1,2.6,15.6,i
CCN1C(=O)/C(=C2/C=CC=CN2C)SC1=S,75.3*,0.7,-15.7,-5.7,-0.2,4.8,i
C/C(=N\NC(=O)Nc1ccccc1)c1ccc2ccccc2c1,-59.9,3.3,-9.0,4.9,-0.6,6.3,.
COc1cc2ccccc2cc1C(=O)NC(=S)Nc1cccc(C(=O)O)c1,95.5*,.,-17.2,-31.8,3.1,3.4,+
N#Cc1c(-c2cccs2)nc(SCc2ccc(Cl)cc2)[nH]c1=O,75.1*,.,8.4,1.2,0.7,19.1,i

# Bioassay records deposited in PubChem BioAssay by several laboratories.
